Screening results deposited in PubChem BioAssay by several laboratories.
The sample as a whole holds a higher share of hits than the screen did.
ABCB6 inh MLPCN – ABCB6 transporter inhibitors, primary screen, K562-ABCB6 cells, flow cytometry, MLPCN library. ATP-binding cassette sub-family B member 6 (Homo sapiens), Q9NP58. K562-ABCB6 porphyrin accumulation, 1 h; hits give low values. fluorescence ratio to DMSO, % at 10 µM. 360,000 tested, 0.19% active. AID 602162, 2011;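 active = fluorescence ratio to DMSO below 75%, the collection mean minus 3 SD; inconclusive = too few cells collected in the well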;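 note: signal is porphyrin accumulated inside mitochondria; lower ratio means ABCB6 inhibition with less porphyrin fluorescence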
pCIP destab – p/CIP-EGFP fusion destabilizers, primary screen, fluorescence, F442A cells | Q05BA5 | 16 h | decrease of EGFP signal, % at 10 µM | 290,000 tested, 0.01% active | AID 1984, 2009;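 active = EGFP signal decrease of at least 30% at 10 µM or well 3 SD below plate mean, unless failing retest; inactive = the rest, including hits failing retest or dose response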
Target sequence (Q05BA5 1-1403): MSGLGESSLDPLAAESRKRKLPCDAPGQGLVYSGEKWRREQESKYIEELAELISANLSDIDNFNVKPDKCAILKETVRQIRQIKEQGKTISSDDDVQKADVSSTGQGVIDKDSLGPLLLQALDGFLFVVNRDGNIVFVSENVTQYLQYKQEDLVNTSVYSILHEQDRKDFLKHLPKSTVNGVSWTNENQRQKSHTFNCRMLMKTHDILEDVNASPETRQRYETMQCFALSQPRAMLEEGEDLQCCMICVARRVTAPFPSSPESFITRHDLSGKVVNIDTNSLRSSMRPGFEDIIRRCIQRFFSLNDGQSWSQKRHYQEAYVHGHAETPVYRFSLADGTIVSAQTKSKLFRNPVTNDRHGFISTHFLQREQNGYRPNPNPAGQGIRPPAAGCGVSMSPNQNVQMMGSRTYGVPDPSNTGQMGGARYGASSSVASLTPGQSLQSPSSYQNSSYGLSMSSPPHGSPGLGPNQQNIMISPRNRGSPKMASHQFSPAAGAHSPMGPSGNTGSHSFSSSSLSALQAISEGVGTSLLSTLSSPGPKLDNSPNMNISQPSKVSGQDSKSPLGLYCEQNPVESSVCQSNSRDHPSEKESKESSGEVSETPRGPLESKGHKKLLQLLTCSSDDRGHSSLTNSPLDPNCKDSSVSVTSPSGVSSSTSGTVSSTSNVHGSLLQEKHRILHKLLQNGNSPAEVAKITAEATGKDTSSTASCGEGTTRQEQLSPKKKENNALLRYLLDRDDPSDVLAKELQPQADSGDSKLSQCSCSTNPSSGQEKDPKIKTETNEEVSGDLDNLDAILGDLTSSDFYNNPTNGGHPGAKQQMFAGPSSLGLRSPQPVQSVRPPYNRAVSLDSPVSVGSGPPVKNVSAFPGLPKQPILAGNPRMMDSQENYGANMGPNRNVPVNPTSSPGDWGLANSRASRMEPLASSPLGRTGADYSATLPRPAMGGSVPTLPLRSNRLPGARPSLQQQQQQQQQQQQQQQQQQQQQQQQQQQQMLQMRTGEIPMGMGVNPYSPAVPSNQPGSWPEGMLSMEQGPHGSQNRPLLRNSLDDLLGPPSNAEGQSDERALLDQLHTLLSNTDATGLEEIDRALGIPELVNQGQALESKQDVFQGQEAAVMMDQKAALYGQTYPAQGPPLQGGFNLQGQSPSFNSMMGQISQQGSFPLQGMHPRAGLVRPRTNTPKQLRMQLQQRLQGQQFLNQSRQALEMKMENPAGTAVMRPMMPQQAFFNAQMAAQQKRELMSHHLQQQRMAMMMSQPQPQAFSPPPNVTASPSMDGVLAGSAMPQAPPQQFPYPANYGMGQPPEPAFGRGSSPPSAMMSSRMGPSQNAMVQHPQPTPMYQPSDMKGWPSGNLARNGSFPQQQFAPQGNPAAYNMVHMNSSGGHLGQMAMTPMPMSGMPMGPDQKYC
V-ATPase pH – regulators of yeast V-ATPase proton pumping, primary screen, pHLuorin cytosolic pH fluorescence | S. cerevisiae | response, % at 10 µM | 350,000 tested, 0.37% active; in the data active = response mostly above about 7.3%, no sharp cut-off; inactive = mostly below about 5.4%; note: actives read high
Cl transport mod – KCC2 cotransporter modulators, thallium flux, primary screen, cell-based, HEK293 KCC2, FluoZin-2 fluorescence, MLSMR; KCC2 cells, thallium flux FluoZin-2 fluorescence; B-score of Tl+ flux slope (higher = more flux/activation; lower = inhibition) at 10 µM; 190,000 tested, 2.2% active; AID 1456, 2008;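 active = thallium flux slope and its plate-corrected score both differing from the plate sample mean at a set confidence after two filtering rounds, in either direction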;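 note: slope of fluorescence scaled to starting intensity during 10 to 20 s after thallium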
Dynein cargo inh – inhibitors of GR-EGFP nuclear translocation, primary screen, dynein cargo transport inhibitor project, imaging, high-content, 3617.4 mouse cells; test concentration mostly 20 µM; stimulated with dexamethasone, 1 µM; hits give low values; 220,000 tested, 0.47% active; z-score, hits read low;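 active = plate z-score of nuclear minus cytoplasmic receptor signal below a set negative limit, without overly bright fluorescence or cell loss, cut at about -3.5 in these data, passing the limit was not always enough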;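 note: z-score of nuclear minus cytoplasmic ring GR-EGFP intensity difference per well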
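Also added – dexamethasone, 1.0 µM final · Buffer or medium – tet-free, stripped-serum medium · Schedule – induction 48 h, compound 1 h, agonist 30 min · Detection – formaldehyde fixation, Hoechst nuclear stain, 10x automated fluorescence imaging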
KCC2 sec1 – KCC2 modulators in sodium-free buffer, confirmation, cell-based, HEK293 KCC2, thallium flux, secondary assay; shares compounds with Cl transport mod; FluoZin2 fluorescence; hits give high values; normalised thallium flux (F/F0 slope) at 10 µM; 3,700 tested, 15% active; AID 1713, 2009;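 active = thallium flux slope above the same plate's solvent-only control mean plus 3 SD; inconclusive = the two replicate wells disagree; inactive = no significant difference from solvent-only control wells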
KCC2 bumet counter – thallium flux persisting under bumetanide in KCC2 cells, confirmation, counter-screen for KCC2 modulator project, cell-based, HEK293 KCC2, FluoZin2, secondary assay 3 | 3,700 tested, 49% active | normalized thallium flux at 10 µM | shares compounds with Cl transport mod | HEK293-KCC2 + bumetanide/ouabain; hits give high values;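 active = thallium entry rate above the same plate's blocked-transporter control wells by more than 3 SD; inconclusive = the two repeat wells disagree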;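 note: raw slope of fluorescence over initial fluorescence between 10 and 20 s after thallium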
KCC2 sec2 – KCC2 modulators without ouabain present, confirmation, cell-based, HEK293 KCC2, thallium flux, FluoZin2, secondary assay 2 | normalized thallium flux at 10 µM | thallium flux FluoZin2 fluorescence; actives lie on both sides; F/F0 rise rate, 10–20 s post-thallium | shares compounds with Cl transport mod | AID 1715, 2009 | 3,700 tested, 23% active;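 active = thallium flux slope more than 3 SD above or below the plate's solvent-only control mean, mostly below; inconclusive = the two repeat wells disagreed; inactive = no significant shift from solvent-only controls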
HEK293 Tl flux – thallium flux modulation in parental HEK cells, confirmation, counter-screen for KCC2 modulator project, cell-based, counterscreen 1; shares compounds with Cl transport mod; HEK293 parental cells, thallium flux FluoZin2, ouabain; baseline-ratio fluorescence slope, 10–20 s after thallium; thallium flux rate (normalised fluorescence) at 10 µM; 3,700 tested, 46% active; AID 1716, 2009;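 active = thallium flux rate significantly above the same plate's solvent-only control wells, beyond their mean plus 3 SD; inconclusive = the two replicate wells gave conflicting results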
KCC2 retest ouab – KCC2 inhibitors and activators, ouabain retest, confirmation, HEK-KCC2 cells | shares compounds with Cl transport mod | HEK293-KCC2, thallium flux FluoZin2 fluorescence; bidirectional: low = inhibitor, high = activator | raw Tl+ flux slope (below DMSO = inhibition, above = activation) at 10 µM | 3,700 tested, 48% active | AID 1717, 2009;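 active = thallium flux slope beyond 3 SD from same-plate DMSO control mean in most replicates, usually higher, sometimes lower; inconclusive = repeat tests gave conflicting results; inactive = no significant difference from controls in most replicates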;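 note: slope of initial-normalized fluorescence between seconds 10 and 20 after thallium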
HEK293 Tl flux2 – native HEK Tl+ uptake effects, second counter-screen – HEK cells, counterscreen 2, counter-screen for KCC2 modulator project, confirmation; HEK293 parental, thallium flux FluoZin-2 fluorescence slope; shares compounds with Cl transport mod; thallium flux slope at 10 µM; AID 1718, 2009; 3,700 tested, 33% active;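 active = thallium flux slope above the same plate's solvent-control mean plus 3 SD in both duplicate wells; inconclusive = duplicate wells that disagreed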;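 note: run without ouabain in cells lacking the KCC2 cotransporter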
Each line names hits and unclear results; the compound was inactive in the other large screens (follow-up assays come after a bar, where shown).

CCOC(=O)c1sc(Nc2nc3c(OC)cccc3s2)nc1C	Cl transport mod 26 | KCC2 sec1 inactive | KCC2 bumet counter 0.0117 | KCC2 sec2 0.0408 | HEK293 Tl flux 0.0254 | KCC2 retest ouab 0.038 | HEK293 Tl flux2 0.0175
O=C(CN(Cc1ccco1)Cc1ccco1)Nc1cc(S(=O)(=O)N2CCCCC2)ccc1Cl	none (no result: pCIP destab, Cl transport mod, Dynein cargo inh)
Cc1nc(SCC(=O)Nc2c(C)nn(C)c2C)c2cnn(-c3ccccc3)c2n1	Cl transport mod -6.8 | KCC2 sec1 inactive | KCC2 bumet counter inactive | KCC2 sec2 inactive | HEK293 Tl flux inactive | KCC2 retest ouab inactive | HEK293 Tl flux2 inactive
Cc1cccc(NC(=O)CSc2nnc(CSc3nc(C)cc(C)n3)n2Cc2ccco2)c1	none (no result: Cl transport mod) | KCC2 sec1 inactive | KCC2 bumet counter inactive | KCC2 sec2 inactive | HEK293 Tl flux inconclusive | KCC2 retest ouab inactive | HEK293 Tl flux2 inactive
Cc1ccccc1N1CC(C(=O)N2CCCCCC2)CC1=O (stereo not given)	none (no result: pCIP destab, Cl transport mod, Dynein cargo inh)
C=CCn1c(SC(C)CC)nc(O)cc1=O (stereo not given)	none
COc1ccc(C(=O)C(CN2CCOCC2)c2ccccc2)cc1 (stereo not given)	none
O=C(COC(=O)CNC(=O)c1ccccc1)Nc1ccc(S(=O)(=O)N2CCOCC2)cc1	none
Cc1nn(C)cc1S(=O)(=O)N1CCN(c2ccccc2F)CC1	none (no result: Cl transport mod, Dynein cargo inh)
NC(=S)Nc1ncc(C(F)(F)F)cc1Cl	Cl transport mod 15.8 | KCC2 sec1 inactive | KCC2 bumet counter 0.0586 | KCC2 sec2 0.0473 | HEK293 Tl flux 0.0357 | KCC2 retest ouab 0.047 | HEK293 Tl flux2 0.0386
Cn1c(=O)c2c(nc(SCC(=O)NCc3ccco3)n2C)n(C)c1=O	Cl transport mod 5.1 | KCC2 sec1 inactive | KCC2 bumet counter inactive | KCC2 sec2 inactive | HEK293 Tl flux inactive | KCC2 retest ouab inactive | HEK293 Tl flux2 inactive
Cc1c(Cl)cccc1NC(=S)NNc1ncc(C(F)(F)F)cc1Cl	Cl transport mod 5.5 | KCC2 sec1 inactive | KCC2 bumet counter 0.0488 | KCC2 sec2 inconclusive | HEK293 Tl flux 0.0178 | KCC2 retest ouab 0.0384 | HEK293 Tl flux2 0.0206
O=C(NC(=S)Nc1cccc(Cl)c1N1CCOCC1)c1cccs1	none
Cc1ccc(/C=N/n2c(-c3cccnc3)n[nH]c2=S)s1	none
O=C1CNC(=S)N1c1nc2ccccc2s1	Cl transport mod 5.3 | KCC2 sec1 inactive | KCC2 bumet counter 0.01 | KCC2 sec2 inactive | HEK293 Tl flux 0.011 | KCC2 retest ouab inactive | HEK293 Tl flux2 0.012
CCn1c(=O)cc(OCC(=O)N2CCN(c3cccc(C(F)(F)F)c3)CC2)c2ccccc21	none | KCC2 sec1 inactive | KCC2 bumet counter inactive | KCC2 sec2 inactive | HEK293 Tl flux inactive | KCC2 retest ouab inconclusive | HEK293 Tl flux2 inactive
COc1ccc(NC(=O)CNc2cc(S(=O)(=O)N3CCOCC3)ccc2NCC2CCCO2)cc1 (stereo not given)	none
S=c1[nH]nc(-c2cccnc2)n1/N=C/c1ccc(Br)s1	Cl transport mod 23 | KCC2 sec1 inactive | KCC2 bumet counter 0.0546 | KCC2 sec2 inactive | HEK293 Tl flux 0.0106 | KCC2 retest ouab inactive | HEK293 Tl flux2 0.0115
COc1ccc(CNC(=S)N/N=C(/C)c2ccccc2)cc1	Cl transport mod 5.69 | KCC2 sec1 inactive | KCC2 bumet counter 0.0231 | KCC2 sec2 inactive | HEK293 Tl flux 0.0137 | KCC2 retest ouab inconclusive | HEK293 Tl flux2 0.0161
COc1ccc(OCC(=O)NNC(=O)c2cc3ccccc3o2)cc1	Cl transport mod 5.1 | KCC2 sec1 0.013 | KCC2 bumet counter 0.017 | KCC2 sec2 inactive | HEK293 Tl flux inconclusive | KCC2 retest ouab inconclusive | HEK293 Tl flux2 inactive
O=C(CSc1nc2ccccc2c(=O)n1Cc1ccccc1)NCc1ccco1	none
CC(=O)Nc1ccc(NC(=O)c2c(-c3ccccc3Cl)noc2C)c(C)c1	none (no result: Cl transport mod, Dynein cargo inh)
N#Cc1c(-c2c(Cl)cccc2Cl)noc1/C=C/Nc1ccc(C(=O)O)cc1	Cl transport mod -5.8 | KCC2 sec1 inactive | KCC2 bumet counter inactive | KCC2 sec2 0.025 | HEK293 Tl flux inconclusive | KCC2 retest ouab 0.013 | HEK293 Tl flux2 inactive
Cc1ccc(CNC(=O)c2ccc(N3CCCC3=O)cc2)cc1	Cl transport mod -4.3 | KCC2 sec1 inactive | KCC2 bumet counter inactive | KCC2 sec2 inactive | HEK293 Tl flux inactive | KCC2 retest ouab inactive | HEK293 Tl flux2 inactive
CCOC(=O)C(NC(C)=O)(Nc1ccc(F)cc1)C(F)(F)F (stereo not given)	none
O=C(O)c1ccc(N/N=C/c2cn(Cc3ccc(F)cc3)c3ccccc23)cc1	none
Cn1c(O)c(N=NC(=N)N)c2ccccc21	none
COc1ccc(-c2ccc(N3C(c4cc(OC)cc(OC)c4)=Cc4ccc(OC)cc4C3CC(C)=O)cc2)cc1 (stereo not given)	none (no result: pCIP destab, V-ATPase pH, Cl transport mod, Dynein cargo inh)
O=C(C=Cc1ccccc1)c1cccs1	none (no result: pCIP destab, Cl transport mod, Dynein cargo inh)
N#C/C(C(N)=O)=C1/CCCN1Cc1ccccc1	none (no result: pCIP destab, Cl transport mod, Dynein cargo inh)
S=C(NCc1cccnc1)Nc1ccc(Oc2ccccc2)cc1	Cl transport mod -3.9 | KCC2 sec1 inactive | KCC2 bumet counter inactive | KCC2 sec2 0.022 | HEK293 Tl flux inactive | KCC2 retest ouab inconclusive | HEK293 Tl flux2 inactive
